Screening data deposited in PubChem BioAssay by several laboratories.
An excerpt weighted towards active compounds, which were near 1.3% of everything screened.
Efflux pump inh = blocks antifungal efflux pumps in multiplex yeast assay | inhibition, % at 10 µM | 330,000 tested, 0.44% active | S. cerevisiae Candida pump triplex, Nile Red efflux;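 active = plate passing quality check with inhibition over a set limit, or well fluorescence over plate mean plus 4 SD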;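 note: Nile Red retained in pooled yeast measured as flow cytometry median fluorescence; 0% = buffer negative control and 100% = Enniatin B positive control; higher means more Nile Red kept so more efflux inhibition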
sPLA2-III inh = Blocks human group III sPLA2 activity; Q9NZ20; QFRET BODIPY PC-A2 liposome hydrolysis, fluorescence; inhibition, % at 12.2 µM; 370,000 tested, 0.56% active; AID 743126;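 active = inhibition above mean plus 3 SD of compounds lying within the high and low control bounds, cut at about 19% in these data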;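 note: 0% = median of test compound wells and 100% = no enzyme DMSO wells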
Target sequence (Q9NZ20 whole entry, looked up): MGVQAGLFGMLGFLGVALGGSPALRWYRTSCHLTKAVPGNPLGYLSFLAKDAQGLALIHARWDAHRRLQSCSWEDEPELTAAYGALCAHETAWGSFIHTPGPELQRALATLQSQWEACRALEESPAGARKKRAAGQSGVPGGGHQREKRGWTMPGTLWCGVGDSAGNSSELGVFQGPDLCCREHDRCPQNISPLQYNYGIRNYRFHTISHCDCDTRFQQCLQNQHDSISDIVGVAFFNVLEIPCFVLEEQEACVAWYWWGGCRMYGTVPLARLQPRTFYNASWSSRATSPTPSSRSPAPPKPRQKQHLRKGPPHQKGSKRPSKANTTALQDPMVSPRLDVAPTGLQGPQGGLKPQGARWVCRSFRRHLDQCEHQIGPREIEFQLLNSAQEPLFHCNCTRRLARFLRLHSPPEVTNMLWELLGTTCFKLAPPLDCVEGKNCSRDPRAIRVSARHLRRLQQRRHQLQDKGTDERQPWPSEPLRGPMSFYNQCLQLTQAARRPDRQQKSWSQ
MT1-MMP act inh = blocks activation of human MT1-MMP. GFP/RFP ratio change, % at 20 µM. AID 651647. HT1080 RFP-PRO-GFP cells, GFP/RFP ratio fluorescence, overnight; percent of plate control window, DMSO zero. 360,000 tested, 0.061% active;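 active = GFP/RFP ratio change of at least 30% with cell ATP level not reduced by more than half and red fluorescence within 50% of control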
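Assay system – RFP-PRO-GFP reporter HT1080 cells · Compound dosing – single dose of 20 µM compound, 1% DMSO final · Incubation – overnight compound exposure at 37 °C · Measure – GFP/RFP fluorescence ratio · Benchmarks – DMSO wells and RFP-L50D-GFP cells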
H9c2 TAG inh = inhibitors of triacylglycerol accumulation; H9c2 cells, Nile Red lipid (TAG) fluorescence; cells loaded with 200 µM oleic acid; inhibition, % at 12.5 µM; 230,000 tested, 0.66% active;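 active = pattern-corrected inhibition of lipid staining of at least 50% with the nuclear-stain viability signal not falling by more than 50%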;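 note: 0% = DMSO wells and 100% = triacsin C control wells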
Cmpd fluor yeast = flagged as fluorescent in efflux inhibitor counter-screen; fluorescence ratio to DMSO, % at 10 µM; S. cerevisiae AD/pABC3, compound fluorescence, flow cytometry; AID 588517; 1,700 tested, 4% active; shares compounds with Efflux pump inh;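 active = fluorescence ratio to DMSO above its plate's cutoff, the plate mean ratio plus 5 SD, cut at about 210% in these data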;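 note: unstained yeast with no Nile Red so the signal is compound autofluorescence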
CaMdr1 efflux inh = inhibitors of Candida albicans Mdr1 efflux pump. shares compounds with Efflux pump inh. S. cerevisiae AD/CaMDR1, Nile Red efflux, flow cytometry. inhibition, % at 10 µM. 1,700 tested, 1% active; in the data active = inhibition above about 26%;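 note: 0% = DMSO vehicle and 100% = reference inhibitor; higher means more Nile Red retained so more efflux inhibition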
CaCdr2 efflux inh = blocks the Candida albicans Cdr2 efflux pump in yeast | shares compounds with Efflux pump inh | S. cerevisiae AD/CaCDR2, Nile Red retention, flow cytometry | Nile Red retention ratio vs DMSO, % at 10 µM | 1,700 tested, 4% active; in the data active = Nile Red retention ratio vs DMSO above about 190%;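 note: higher ratio means more blocking of Cdr2 efflux of the dye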
Cdr1 pump inh = Candida Cdr1 efflux pump inhibition; shares compounds with Efflux pump inh; S. cerevisiae AD/CaCDR1, Nile Red efflux, flow cytometry; inhibition, % at 10 µM; 1,700 tested, 1% active; AID 588522;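 active = inhibition above the screen-wide mean plus twice its standard deviation, cut at about 32% in these data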
Numbers without * were called inactive; . = no result given.

SMILES	Efflux pump inh	sPLA2-III inh	MT1-MMP act inh	H9c2 TAG inh	Cmpd fluor yeast	CaMdr1 efflux inh	CaCdr2 efflux inh	Cdr1 pump inh
Cc1ccc(C)c(Cn2nnc3c(=O)[nH]c(C4CCN(S(=O)(=O)c5ccc(S(=O)(=O)N(C)C)cc5)CC4)nc32)c1	0.4	-4.1	-0.3	.	93.3	-0.3	116.5	0.0
Oc1ccc2c(c1)c1c3n2CCNC3CCC1 (configuration not stated)	0.3	.	4.3	.	.	.	.	.
O=C(Nc1ccc2c(c1)OCO2)O[C@@H]1CC[C@@]23CCCN2C(=O)CCC[C@H]3C1	.	-1.4	.	.	.	.	.	.
CSc1nnnn1-c1ccc(C)c(Cl)c1	14.2*	10.2	0.2	.	100.0	-0.1	108.3	0.0
CC1CC(C)CN(S(=O)(=O)c2ccc(NC(=O)CN3C(=O)NC(C)(c4ccccc4)C3=O)cc2)C1 (configuration not stated)	-0.3	-42.3	5.1	12.1	.	.	.	.
O=C(O)c1ccccc1N/C=C\[N+](=O)[O-]	0.7*	-1.8	-0.8	-4.4	96.6	0.0	97.7	-0.1
CCOC(=O)C(NC(=O)CC)(Nc1ccccc1)C(F)(F)F (configuration not stated)	5.5*	2.6	0.3	-8.0	93.5	-0.3	94.1	-0.2
COc1ccc(N(CC2CO2)S(=O)(=O)c2ccc(C)cc2)cc1 (configuration not stated)	0.2	0.9	0.0	.	.	.	.	.
COc1cccc(NC(=O)C(=O)N/N=C/c2cc(C)n(-c3ccc(Cl)c(Cl)c3)c2C)c1	0.7*	-10.9	-4.7	.	113.2	0.1	106.0	0.3
N#Cc1ccc(OCC(=O)N2CCN(c3ccc(C(F)(F)F)cn3)CC2)cc1	0.8*	3.5	5.1	0.6	109.5	0.1	108.0	0.0
Clc1ccc(Cn2nc(-c3ccccc3)nc2-c2ccccc2)cc1	20.2*	-3.1	-3.2	-7.4	101.8	-0.1	109.9	0.0
CCOc1ccc(N2C(=O)CC(N(C)Cc3ccccc3)C2=O)cc1 (configuration not stated)	15.2*	-0.1	5.6	.	103.0	-0.2	99.7	-0.1
c1ccc2nc3c(nc2c1)OCC1CCCCN31 (configuration not stated)	0.8*	2.5	-0.2	.	95.0	-0.1	95.6	0.1
O=C(NC1CCCc2ccccc21)c1cccc(S(=O)(=O)N2CCN(c3ccccc3)CC2)c1 (configuration not stated)	1.9*	-3.2	9.1	12.1	113.2	0.5	114.4	0.5
C/C(=N\NC(=O)c1cc(-c2cccc([N+](=O)[O-])c2)n[nH]1)c1ccccc1O	0.1	8.2	13.8	.	.	.	.	.
CC1(C(=O)O)CCCN1C(=O)c1cccc(OC(F)(F)F)c1 (configuration not stated)	.	8.4	2.4	-5.4	.	.	.	.
COc1ccc(CNC(=O)COC(=O)[C@@H]2CCCN2C(=O)c2cccs2)cc1	0.1	2.4	0.2	-3.6	.	.	.	.
Cc1ccc(Cn2nnc3c(=O)[nH]c(C4CCN(S(=O)(=O)c5ccc(F)cc5)CC4)nc32)cc1	-0.1	-58.0	7.2	.	100.3	-0.2	116.0	0.0
CSc1cccc(NC(=O)CCCn2c(=O)c3cccn3c3cccnc32)c1	0.6	1.1	-0.9	.	.	.	.	.
COc1ccc(C(=O)NCC(=O)OCC(=O)Nc2ncc(Cl)cc2Cl)cc1[N+](=O)[O-]	0.1	1.5	1.7	2.6	.	.	.	.
CCOC(=O)Cc1csc(NC(=O)CCCCCN2C(=O)c3ccccc3C2=O)n1	0.0	0.5	7.1	.	.	.	.	.
CCc1nc2c(OCC3COc4ccccc4O3)cccn2c1N(C)C(=O)c1cccs1 (configuration not stated)	.	-4.3	1.7	5.5	.	.	.	.
COc1ccc(CNC(=O)C(=O)NCC2OCCN2S(=O)(=O)c2ccc(OC)cc2)cc1 (configuration not stated)	-1.0	-10.2	1.2	21.4	101.1	-0.1	98.1	-0.1
COC(=O)C1=C(C)OC(N)=C(C#N)C1c1c(C)nn(C)c1C (configuration not stated)	6.5*	0.4	-1.0	.	96.2	0.0	107.2	-0.1
Nc1ccc2nc(NC(=O)C3CCCCC3)sc2c1	0.1	6.7	1.5	10.1	.	.	.	.
SMILES	Efflux pump inh	sPLA2-III inh	MT1-MMP act inh	H9c2 TAG inh	Cmpd fluor yeast	CaMdr1 efflux inh	CaCdr2 efflux inh	Cdr1 pump inh
O=C(O)CNS(=O)(=O)c1ccc2c3c(cccc13)C(=O)N2	0.7*	-1.8	0.8	-7.6	111.2	-0.2	100.1	0.0
Cc1ccccc1OCC(=O)NCCc1nc2ccccc2[nH]1	15.2*	-0.3	2.2	.	96.1	-0.4	95.4	-0.1
CC1(C(=O)NS(=O)(=O)c2ccc3ccccc3c2)CCN1C(=O)Cc1ccc(Cl)cc1Cl (configuration not stated)	.	-5.4	2.4	-10.8	.	.	.	.
Cc1cc(NS(=O)(=O)c2ccc(NC(=O)CCN3C(=O)c4ccccc4C3=O)cc2)no1	0.9*	.	7.1	.	98.6	-0.3	99.3	0.1
COC(=O)c1ccc(N2CCOCC2)c(NC(=O)Nc2cccc(OC)c2)c1	0.2	6.6	-2.1	4.2	.	.	.	.
COc1cccc(NC(=O)C/C(C)=N/NC(=O)c2ccccc2Cl)c1	0.8*	-6.3	0.8	-3.9	99.8	-0.3	93.5	-0.1
COc1cccc(C(=O)NCCS(=O)(=O)N2CCN(c3ccccc3)CC2)c1OC	.	-8.8	-6.2	-11.7	.	.	.	.
CC(C)(C)NC(=O)C(=O)NNC(=O)COc1ccccc1	27.7*	0.4	3.9	6.0	100.2	0.0	105.7	0.1
CC1CCCC(C)N1c1nnc(N)s1 (configuration not stated)	0.0	6.7	-0.1	.	.	.	.	.
C[C@@H]1CCCCO[C@@H](CN(C)Cc2ccc(C(=O)O)cc2)[C@@H](C)CN([C@H](C)CO)C(=O)c2cc(NS(C)(=O)=O)ccc2O1	.	-0.5	.	.	.	.	.	.
CCCCc1nnc2c(N(C)S(=O)(=O)c3ccccc3)nc3ccccc3n12	0.0	8.6	0.8	1.1	.	.	.	.
Cn1cccc1/C=C1\SC(=S)N(NC(=O)c2ccc(F)cc2)C1=O	0.0	-13.3	-1.5	-9.6	91.9	-0.1	86.9	-0.1
CN1C(=O)/C(=C/c2ccccc2Cl)Sc2ccc(C(=O)N3CCCC3)cc21	0.1	-13.1	-2.1	.	.	.	.	.
COc1ccc(-c2cn(-c3ccc(C)cc3C)c(=O)[nH]2)cc1OC	0.0	8.4	-2.2	-12.0	.	.	.	.
Cc1cc(C)c(NC(=O)COC(=O)CCc2ccc(S(=O)(=O)N3CCCCC3)cc2)c(C)c1	0.2	-2.7	2.0	9.7	.	.	.	.
C=CC[C@@H](CC(=O)N[C@H](CO)Cc1ccccc1)C(=O)N[C@@H](COC(=O)[C@@H](CC=C)CC(=O)OC(C)(C)C)Cc1ccccc1	0.4	-24.6	0.6	22.3	.	.	.	.
O=S(=O)(c1ccc(CN2CCOCCOCCN(Cc3ccc(S(=O)(=O)C(F)(F)F)cc3)CCOCC2)cc1)C(F)(F)F	.	-4.6	.	.	.	.	.	.
O=C(CSC1=Nc2ccccc2C2=NC(CC(=O)N3CCN(c4ccccc4)CC3)C(=O)N12)NCC1CCCO1 (configuration not stated)	0.8*	1.5	-8.9	.	98.6	-0.3	101.5	-0.4
